Holding throughout (format): functional
Common to all, as to parameters: scale not given: the % may be the effect or the level left
Holding throughout (details): route intraperitoneal

Test [1] deals with Rattus norvegicus. Nature of the test: Antihyperlipidemic effect in high fat diet-induced rat assessed as decrease in serum total cholesterol level at 10 mg/kg, ip relative to control. A digest of the protocol: (§1)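 Male JCL:Wistar rats (150 g) on commercial chow 1 week, then high-fat diet (10 g soybean oil per 100 g, casein, α-cornstarch) 6 days, pair-matched for blood triglyceride and body weight. Compound suspended in 5% EtOH/saline, ip once daily for 3 days; controls get vehicle. Sacrificed 4 h after last dose (2–3 PM); serum separated at 1000 g, 4°. Six rats per group; percent of control; Student's t-test.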

The subject of test [2] is Rattus norvegicus. Nature of the test: Antihyperlipidemic effect in high fat diet-induced rat assessed as decrease in serum triglyceride level at 10 mg/kg, ip relative to control. In short, it runs like this:
as §1

Test [3] relates to Rattus norvegicus. The test can be described thus: Antihyperlipidemic effect in high fat diet-induced rat assessed as decrease in serum total cholesterol level at 20 mg/kg, ip relative to control. A digest of the protocol:
as §1

Test [4] concerns Rattus norvegicus. Nature of the test: Antihyperlipidemic effect in high fat diet-induced rat assessed as decrease in serum triglyceride level at 20 mg/kg, ip relative to control. A digest of the protocol: as §1

Turning to `COc1ccc([C@@H]2CC(=O)c3c(O[C@@H]4O[C@H](CO)[C@@H](O)[C@H](O)[C@H]4O)cc(O)cc3O2)cc1O`, the Activity in the test on Rattus norvegicus [1] came out at 88%; with Rattus norvegicus [2], 100%; in the test on Rattus norvegicus [3], 101%; in the test on Rattus norvegicus [4] it was 90%.
`Oc1cc(O)c2c(c1)O[C@H](c1ccc(O)c(O)c1)[C@@H](O)C2` [CIANIDANOL]: the Activity in the test on Rattus norvegicus [1] was determined as 95%; in the test on Rattus norvegicus [2], 75%; in the test on Rattus norvegicus [3] it was 99%; with Rattus norvegicus [4], 73%.
On the same counts, the results for `O=C1C[C@@H](c2ccc(O)cc2)Oc2cc(O[C@@H]3O[C@H](CO)[C@@H](O)[C@H](O)[C@H]3O)cc(O)c21` [PRUNIN] are 102%, 90%, 91% and 107%.
